Legend:
[1] = molecular target: T1, Angiotensin-converting enzyme (Rattus norvegicus) (UniProt P47820); assay: Evaluation of plasma inhibition of Angiotensin I converting enzyme activity in conscious rat 4 hours after intravenous administration at a dose of 10 mg/kg; assay type: functional, organism-based; parameters: dose 10 mg/kg
T1 sequence (whole entry): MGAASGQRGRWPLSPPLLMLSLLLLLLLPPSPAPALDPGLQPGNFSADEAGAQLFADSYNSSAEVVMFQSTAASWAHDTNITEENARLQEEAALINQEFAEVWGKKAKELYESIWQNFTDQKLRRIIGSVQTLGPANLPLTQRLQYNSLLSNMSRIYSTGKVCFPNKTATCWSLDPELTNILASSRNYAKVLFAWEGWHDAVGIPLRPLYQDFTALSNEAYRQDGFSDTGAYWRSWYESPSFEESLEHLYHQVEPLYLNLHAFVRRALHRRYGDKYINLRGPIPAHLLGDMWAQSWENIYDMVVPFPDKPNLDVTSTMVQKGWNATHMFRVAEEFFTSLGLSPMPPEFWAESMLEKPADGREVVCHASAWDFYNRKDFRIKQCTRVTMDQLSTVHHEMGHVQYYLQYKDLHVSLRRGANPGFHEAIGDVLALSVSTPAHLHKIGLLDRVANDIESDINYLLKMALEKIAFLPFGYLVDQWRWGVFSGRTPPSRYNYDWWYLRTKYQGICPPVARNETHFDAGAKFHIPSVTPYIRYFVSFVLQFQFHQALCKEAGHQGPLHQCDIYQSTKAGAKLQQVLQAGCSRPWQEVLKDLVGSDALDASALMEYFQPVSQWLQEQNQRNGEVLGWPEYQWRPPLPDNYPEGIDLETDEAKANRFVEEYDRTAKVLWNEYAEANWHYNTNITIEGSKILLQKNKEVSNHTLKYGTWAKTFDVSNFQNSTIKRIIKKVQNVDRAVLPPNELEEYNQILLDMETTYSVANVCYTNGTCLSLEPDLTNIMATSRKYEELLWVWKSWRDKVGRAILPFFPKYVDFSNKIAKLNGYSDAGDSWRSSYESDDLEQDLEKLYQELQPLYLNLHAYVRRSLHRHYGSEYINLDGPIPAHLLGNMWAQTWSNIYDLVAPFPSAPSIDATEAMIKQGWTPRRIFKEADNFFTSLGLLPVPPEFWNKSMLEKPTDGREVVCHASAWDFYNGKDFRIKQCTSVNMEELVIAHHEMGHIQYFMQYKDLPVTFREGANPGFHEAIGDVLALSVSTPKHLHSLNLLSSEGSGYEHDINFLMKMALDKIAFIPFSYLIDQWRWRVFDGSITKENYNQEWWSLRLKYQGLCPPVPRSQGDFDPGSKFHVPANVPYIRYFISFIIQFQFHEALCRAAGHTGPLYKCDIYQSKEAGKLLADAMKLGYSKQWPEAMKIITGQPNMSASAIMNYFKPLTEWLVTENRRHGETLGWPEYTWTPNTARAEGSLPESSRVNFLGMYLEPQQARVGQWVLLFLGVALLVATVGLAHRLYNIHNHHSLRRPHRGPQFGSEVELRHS
Method in brief: (§1)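 Male conscious normotensive Sprague-Dawley rats (275-390 g) fitted the day before with femoral arterial and venous catheters under methohexital anesthesia. Three angiotensin-I challenges (300 ng/kg iv) given as baseline. Compound given iv, ia or po (12.3 mg/kg po dose in 3% cornstarch at 1 mg/mL), then AI challenges repeated at set times. Pressor response compared with the mean baseline response and expressed as % inhibition.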

Neprilysin = molecular target: T2, Neprilysin (Rattus norvegicus, UniProt P07861); assay: Evaluation of in vitro inhibitory activity against Neutral endopeptidase
T2 sequence (P07861 whole entry): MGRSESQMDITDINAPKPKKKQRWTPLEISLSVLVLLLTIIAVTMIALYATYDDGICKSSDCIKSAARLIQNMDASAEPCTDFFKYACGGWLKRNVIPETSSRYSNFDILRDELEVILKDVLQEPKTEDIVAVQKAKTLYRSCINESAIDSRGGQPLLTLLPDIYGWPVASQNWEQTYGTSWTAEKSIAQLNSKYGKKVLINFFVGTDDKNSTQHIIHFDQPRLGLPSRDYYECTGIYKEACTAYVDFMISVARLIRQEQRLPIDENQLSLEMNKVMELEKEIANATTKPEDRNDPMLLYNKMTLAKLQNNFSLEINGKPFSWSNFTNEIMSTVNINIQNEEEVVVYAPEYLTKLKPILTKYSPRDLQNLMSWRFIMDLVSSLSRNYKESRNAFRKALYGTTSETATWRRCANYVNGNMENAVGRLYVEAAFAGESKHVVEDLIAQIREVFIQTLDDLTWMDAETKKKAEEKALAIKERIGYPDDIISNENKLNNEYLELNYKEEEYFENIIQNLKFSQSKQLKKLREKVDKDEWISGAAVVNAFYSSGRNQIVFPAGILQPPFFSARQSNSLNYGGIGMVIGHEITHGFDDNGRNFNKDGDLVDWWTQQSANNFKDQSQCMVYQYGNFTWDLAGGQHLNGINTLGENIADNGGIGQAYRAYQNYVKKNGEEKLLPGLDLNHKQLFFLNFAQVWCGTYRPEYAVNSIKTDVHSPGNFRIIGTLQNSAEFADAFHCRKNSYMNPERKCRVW
Method in brief: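 Rat kidney cortex membrane homogenate (4.2 μg protein) preincubated 10 min at 25 °C with increasing inhibitor concentrations. Then 500 μM GAAP (final) in 50 mM Tris pH 7.4 with leucine aminopeptidase M, 25 min at 25 °C. Done in duplicate; IC50 from curves of seven points near the IC50.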

[2] = molecular target: T1, Angiotensin-converting enzyme (Rattus norvegicus); assay: Evaluation of plasma inhibition of Angiotensin I converting enzyme activity in conscious rat 1 hour after intravenous administration at a dose of 10 mg/kg; assay type: functional, organism-based; parameters: dose 10 mg/kg; method in brief: as §1
[3] = molecular target: T1, Angiotensin-converting enzyme (Rattus norvegicus); assay: Evaluation of plasma inhibition of Angiotensin I converting enzyme activity in conscious rat 2 hours after intravenous administration at a dose of 10 mg/kg; assay type: functional, organism-based; parameters: dose 10 mg/kg; method in brief: as §1

Compound | inhibition [1] | IC50 (Neprilysin) | inhibition [2] | inhibition [3]
CC(C)[C@H](S)C(=O)NC1(C(=O)N[C@@H](Cc2ccc(O)cc2)C(=O)O)CCOCC1 | 4% | 6.4 nM | 43% | 27%
CC(C)[C@H](S)C(=O)NC1(C(=O)N[C@@H](Cc2ccc(O)cc2)C(=O)O)CC1 | 30% | 5 nM | 91% | 43%
CC(C)[C@H](S)C(=O)NC1(C(=O)N[C@@H](CCc2ccccc2)C(=O)O)CCCC1 | 79% | 1.2 nM | 72% | 69%
CC(C)[C@H](S)C(=O)NC1(C(=O)N[C@@H](Cc2ccsc2)C(=O)O)CCCC1 | 87% | 2.6 nM | 97% | 100%
CC(C)[C@H](S)C(=O)NC1(C(=O)N[C@@H](Cc2ccccn2)C(=O)O)CCCC1 | 28% | 3 nM | 73% | 52%
CC(C)[C@H](S)C(=O)NC1(C(=O)N[C@@H](Cc2ccc(O)cc2)C(=O)O)Cc2ccccc2C1 | 24% | 25 nM | 86% | 59%
CC(C)[C@H](S)C(=O)NC1(C(=O)N[C@@H](Cc2ccc(F)cc2)C(=O)O)CCCC1 | 38% | 1.8 nM | 85% | 80%
O=C(O)[C@H](Cc1ccc(O)cc1)NC(=O)C1(NC(=O)[C@@H](S)Cc2ccccc2)CCCC1 | 43% | 3 nM | 86% | 75%
O=C(CS)NC1(C(=O)N[C@@H](Cc2ccc(O)cc2)C(=O)O)CCCC1 | 7% | 15 nM | 44% | 15%
CC(C)[C@H](S)C(=O)NC1(C(=O)N[C@@H](Cc2cccs2)C(=O)O)CCCC1 | 44% | 1.5 nM | 79% | 68%
CC(C)[C@H](S)C(=O)NC1(C(=O)N[C@@H](Cc2c[nH]c3ccccc23)C(=O)O)CCCC1 | 86% | 2.1 nM | 98% | 92%
CC(C)[C@H](S)C(=O)NC1(C(=O)N[C@@H](Cc2ccc(O)cc2)C(=O)O)CCCC1 | 83% | 1.5 nM | 90% | 91%
CC(C)[C@H](S)C(=O)NC(C)(C)C(=O)N[C@@H](Cc1ccc(O)cc1)C(=O)O | 69% | 9.2 nM | 88% | 81%
